# pEC50, pIC50: −log10 of the molar value. Active and inactive are the calls of the source. No cut-off for these calls is given here. Non-standard residues stand in square brackets, D forms with d. Residues, ends and D or L forms follow the SMILES beside them. NMeF = CN[C@@H](Cc1ccccc1)C(=O)O; NMeE = CN[C@@H](CCC(=O)O)C(=O)O; NMeQ = CN[C@@H](CCC(N)=O)C(=O)O; NMeK = CN[C@@H](CCCCN)C(=O)O; NMeM = CN[C@@H](CCSC)C(=O)O
# Columns and labels:
# [1] = Antagonist activity at ComD2 receptor in Streptococcus pneumoniae TIGR4 harboring pcomX/lacZ reporter gene assessed as inhibition of CSP2-stimulated maximum signal preincubated for 30 mins followed by 250 nM native CSP2 addition by ONPG based beta-galactosidase assay
# Method in brief: (§1)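 Comx-lacZ β-gal reporter inhibition in D39 (ComD1, CSP1 50 nM) or TIGR4 (ComD2, CSP2 250 nM). Peptides tested over a range of concentrations against the stimulating CSP. Miller units normalized to CSP alone. IC50 given with 95% confidence interval.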
# [2] = Metabolic stability in aqueous ammonium carbonate solution assessed as trypsin/chymotrypsin (unknown origin)-mediated drug degradation by measuring half life at 0.05 ug/ml incubated in shaking conditions in presence of trypsin/chymotrpsin and measured for 48 hrs by RP-HPLC analysis; assay type: ADME; details: human
# [3] = Antagonist activity at ComD1 receptor in Streptococcus pneumoniae D39 harboring pcomX/lacZ reporter gene assessed as inhibiton of CSP1-stimulated maximum signal preincubated for 30 mins followed by 50 nM CSP1 addition by ONPG based beta-galactosidase assay; method in brief: as §1
# [4] = Metabolic stability in human plasma at 0.33 mM measured for 3 hrs by RP-HPLC analysis; assay type: ADME, cell-free; details: 330 µM
# [5] = test system: Streptococcus pneumoniae D39; experiment: Agonist activity at ComD1 receptor in Streptococcus pneumoniae D39 harboring pcomX/lacZ reporter gene at 10 uM incubated for 30 mins by ONPG based beta-galactosidase assay relative to native CSP1
# Method in brief: (§2)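 Single-dose screen of synthetic peptide at 10 μM in wild-type reporter strains (D39 for ComD1, TIGR4 for ComD2) producing their own CSP and carrying lacZ under the comX promoter. β-gal activity in Miller units normalized to native CSP (CSP1 or CSP2, 100%); DMSO 0%. Triplicates over three separate trials.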
# [6] = test system: Streptococcus pneumoniae D39; experiment: Antagonist activity at ComD1 receptor in Streptococcus pneumoniae D39 harboring pcomX/lacZ reporter gene assessed as inhibiton of CSP1-stimulated maximum signal at 10 uM preincubated for 30 mins followed by 50 nM CSP1 addition by ONPG based beta-galactosidase assay relative to native CSP1
# Method in brief: (§3)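 Inhibition screen: peptides at 10 μM against CSP1 50 nM (D39, ComD1) or CSP2 250 nM (TIGR4, ComD2), in comX-lacZ reporter strains. β-gal Miller units normalized to CSP alone (100%) and DMSO (0%). Triplicates over three separate trials.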
# [7] = test system: Streptococcus pneumoniae TIGR4; experiment: Antagonist activity at ComD2 receptor in Streptococcus pneumoniae TIGR4 harboring pcomX/lacZ reporter gene assessed as inhibition of CSP2-stimulated maximum signal at 10 uM preincubated for 30 mins followed by 250 nM CSP2 addition by ONPG based beta-galactosidase assay relative to native CSP2; method in brief: as §3
# [8] = Solubility of the compound in ammonium carbonate solution at pH 8; assay type: physicochemical; details: buffer
# [9] = Metabolic stability in human plasma assessed as half-life at 0.33 mM measured for 3 hrs by RP-HPLC analysis; assay type: ADME, cell-free
# [10] = test system: Streptococcus pneumoniae TIGR4; experiment: Agonist activity at ComD2 receptor in Streptococcus pneumoniae TIGR4 harboring pcomX/lacZ reporter gene at 10 uM incubated for 30 mins by ONPG based beta-galactosidase assay relative to native CSP2; method in brief: as §2
# [11] = Agonist activity at ComD2 receptor in Streptococcus pneumoniae TIGR4 harboring pcomX/lacZ reporter gene incubated for 30 mins by ONPG based beta-galactosidase assay
# Method in brief: (§4)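 Dose-response in wild-type lacZ reporter strains (comX promoter; D39 for ComD1, TIGR4 for ComD2) producing native CSP. Peptides tested over a range of concentrations. β-gal read-out (Miller units) normalized to native CSP. EC50 reported with 95% confidence interval.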
# [12] = Agonist activity at ComD1 receptor in Streptococcus pneumoniae D39 harboring pcomX/lacZ reporter gene incubated for 30 mins by ONPG based beta-galactosidase assay; method in brief: as §4
# Homo sapiens = organism: Homo sapiens; experiment: Metabolic stability in aqueous ammonium carbonate solution assessed as trypsin/chymotrypsin (unknown origin)-mediated drug degradation by measuring half life at 0.05 ug/ml incubated in shaking conditions and measured for 24 hrs by RP-HPLC analysis
SMILES,pIC50 [1],half-life at 0.05 ug/ml [2] [h],pIC50 [3],Stability [4],Activity [5],inhibition [6],inhibition [7] [%],solubility [8],half-life at 330 µM [9] [h],Activity [10],pEC50 [11],pEC50 [12],T1/2 (Homo sapiens) [h]
CC[C@H](C)[C@H](NC(=O)[C@H](CCCNC(=N)N)NC(=O)[C@H](CCSC)NC(=O)[C@H](C)N)C(=O)N[C@@H](CO)C(=O)N[C@@H](CCCNC(=N)N)C(=O)N[C@H](C(=O)N[C@H](C(=O)N[C@@H](CC(C)C)C(=O)N[C@H](CC(=O)O)C(=O)N[C@@H](Cc1ccccc1)C(=O)N[C@@H](CC(C)C)C(=O)N(C)[C@@H](Cc1ccccc1)C(=O)N[C@@H](CC(C)C)C(=O)N[C@@H](CCCNC(=N)N)C(=O)N[C@@H](CCCCN)C(=O)N[C@@H](CCCCN)C(=O)O)[C@@H](C)CC)[C@@H](C)CC,7.19,4,< 6.00,Unstable,,,,,,,,,
CC[C@H](C)[C@H](NC(=O)[C@H](CCCNC(=N)N)NC(=O)[C@H](CCSC)NC(=O)[C@H](CCC(=O)O)NC)C(=O)N[C@@H](CO)C(=O)N[C@@H](CCCNC(=N)N)C(=O)N[C@H](C(=O)N[C@H](C(=O)N[C@@H](CC(C)C)C(=O)N[C@@H](CC(=O)O)C(=O)N[C@@H](Cc1ccccc1)C(=O)N[C@@H](CC(C)C)C(=O)N[C@@H](Cc1ccccc1)C(=O)O)[C@@H](C)CC)[C@@H](C)CC (H-[NMeE]MRISRIILDFLF-OH),< 6.00,,,,inactive,inactive,> 50,Insoluble,,,,,
CC[C@H](C)[C@H](NC(=O)[C@H](Cc1ccccc1)NC(=O)[C@H](CC(=O)O)NC(=O)[C@H](CCCNC(=N)N)NC(=O)[C@H](Cc1ccccc1)NC(=O)[C@H](Cc1ccccc1)NC(=O)[C@H](CCCCN)N(C)C(=O)[C@H](CO)NC(=O)[C@H](CC(C)C)NC(=O)[C@H](CCCNC(=N)N)NC(=O)[C@H](CCSC)NC(=O)[C@@H](N)CCC(=O)O)C(=O)N[C@@H](CC(C)C)C(=O)N[C@@H](CCC(N)=O)C(=O)N[C@@H](CCCNC(=N)N)C(=O)O (H-EMRLS[NMeK]FFRDFILQR-OH),,> 48,,,> 75%,,,,< 0.5,inactive,< 6.00,7.19,
CC[C@H](C)[C@H](NC(=O)[C@H](Cc1ccccc1)NC(=O)[C@H](CC(=O)O)NC(=O)[C@H](CCCNC(=N)N)NC(=O)[C@H](Cc1ccccc1)NC(=O)[C@H](Cc1ccccc1)N(C)C(=O)[C@H](CCCCN)NC(=O)[C@H](CO)NC(=O)[C@H](CC(C)C)NC(=O)[C@H](CCCNC(=N)N)NC(=O)[C@H](CCSC)NC(=O)[C@@H](N)CCC(=O)O)C(=O)N[C@@H](CC(C)C)C(=O)N[C@@H](CCC(N)=O)C(=O)N[C@@H](CCCNC(=N)N)C(=O)O (H-EMRLSK[NMeF]FRDFILQR-OH),,> 48,,,> 75%,,,,< 0.5,inactive,,6.55,
CC[C@H](C)[C@H](NC(=O)[C@H](CCCNC(=N)N)NC(=O)[C@H](CCSC)N(C)C(=O)[C@@H](N)CCC(=O)O)C(=O)N[C@@H](CO)C(=O)N[C@@H](CCCNC(=N)N)C(=O)N[C@H](C(=O)N[C@H](C(=O)N[C@@H](CC(C)C)C(=O)N[C@@H](CC(=O)O)C(=O)N[C@@H](Cc1ccccc1)C(=O)N[C@@H](CC(C)C)C(=O)N[C@@H](Cc1ccccc1)C(=O)O)[C@@H](C)CC)[C@@H](C)CC (H-E[NMeM]RISRIILDFLF-OH),< 6.00,,,,inactive,inactive,> 50,Insoluble,,,,,
CC[C@H](C)[C@H](NC(=O)[C@H](Cc1ccccc1)NC(=O)[C@H](CC(=O)O)NC(=O)[C@H](CCCNC(=N)N)NC(=O)[C@H](Cc1ccccc1)NC(=O)[C@H](Cc1ccccc1)NC(=O)[C@H](CCCCN)NC(=O)[C@H](CO)NC(=O)[C@H](CC(C)C)NC(=O)[C@H](CCCNC(=N)N)NC(=O)[C@H](CCSC)NC(=O)[C@@H](N)CCC(=O)O)C(=O)N[C@@H](CC(C)C)C(=O)N[C@@H](CCC(N)=O)C(=O)N[C@@H](CCCNC(=N)N)C(=O)N[C@@H](CCCCN)C(=O)N[C@@H](CCCCN)C(=O)O,,,,,,,,,,,,8.00,1.5
CC[C@H](C)[C@H](NC(=O)[C@H](Cc1ccccc1)NC(=O)[C@H](CC(=O)O)NC(=O)[C@H](CCCNC(=N)N)NC(=O)[C@H](Cc1ccccc1)NC(=O)[C@H](Cc1ccccc1)NC(=O)[C@H](CCCCN)NC(=O)[C@H](CO)NC(=O)[C@H](CC(C)C)NC(=O)[C@H](CCCNC(=N)N)NC(=O)[C@H](CCSC)NC(=O)[C@@H](N)CCC(=O)O)C(=O)N[C@@H](CC(C)C)C(=O)N(C)[C@@H](CCC(N)=O)C(=O)N[C@@H](CCCNC(=N)N)C(=O)O (H-EMRLSKFFRDFIL[NMeQ]R-OH),,6,,,> 75%,,,,2,inactive,,7.17,

# From ChEMBL document CHEMBL4364271, “Unveiling the Importance of Amide Protons in CSP:ComD Interactions in Streptococcus pneumoniae” (ACS Med Chem Lett, 2019)
